ERp5 inh = inhibitors of ERp5-driven insulin aggregation, primary screen, biochemical, turbidity, absorbance 650 nm, single point. inhibition, % at 9.99 µM. actives 0.05% (n = 350,000). AID 651711, 2012. 90 min;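 active means mean replicate inhibition above about 25%, with every replicate also reaching it, limit read from the data, passing the limit was not always enough; inconclusive means only one of those two criteria met; inactive means neither criterion met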
SIRT5 inh = SIRT5 desuccinylase inhibitors, primary screen, biochemical, fluorescence imaging, single point, set 5. inhibition, % at 15 µM. NAD-dependent protein deacylase sirtuin-5, mitochondrial (Homo sapiens), Q9NXA8. Purified SirT5, succinyl-peptide AMC, trypsin-coupled fluorescence. actives 1.1% (n = 330,000); in the data active means inhibition above about 15%; inconclusive means no clear call, values can overlap the other calls
Target sequence (Q9NXA8 whole entry, looked up): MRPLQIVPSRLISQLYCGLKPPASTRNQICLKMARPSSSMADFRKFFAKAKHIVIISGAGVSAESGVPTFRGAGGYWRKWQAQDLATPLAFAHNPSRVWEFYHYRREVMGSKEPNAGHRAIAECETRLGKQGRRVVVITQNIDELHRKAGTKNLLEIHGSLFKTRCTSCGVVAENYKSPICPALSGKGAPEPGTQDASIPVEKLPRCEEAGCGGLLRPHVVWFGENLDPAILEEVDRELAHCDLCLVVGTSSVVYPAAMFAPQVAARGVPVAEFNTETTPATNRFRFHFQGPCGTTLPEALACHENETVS
FN deposit inh = inhibitors of fibronectin matrix deposition, primary screen, AH1F cells, Alexa488-fibronectin fluorescence, plate reader. AH1F fibroblasts, overnight. inhibition, % at 12.6 µM. actives 0.086% (n = 350,000). AID 743247, 2014;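 active means mean inhibition across replicates of 30% or more, regardless of how many single replicates reach that level; inconclusive means mean under 30% yet at least half of replicates reach 30%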;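 further: positive control wells lacked labelled fibronectin entirely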
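Material: AH1F fibroblast monolayer depositing Alexa488-labelled fibronectin into matrix / Amount: 10000 AH1F cells per well / Signal: fluorescence 485/525 nm / Medium: DMEM, 2% serum / Compound: single dose, pinned / Incubation: 1 h cell adhesion before compound, then overnight fibronectin incubation / Reagent: Alexa488-FN, 24 nM final / Read-out: inhibition of fibronectin deposition signal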
PDI inh = inhibitors of human PDI, primary screen, biochemical, turbidity, single point, plate reader. Protein disulfide-isomerase (Homo sapiens), P07237. PDI insulin aggregation turbidity, A650, 90 min. inhibition, % at 10 µM. actives 0.052% (n = 350,000). AID 588391, 2011;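 active means mean inhibition across replicates of 30% or more, whatever share of single replicates reach that level; inconclusive means mean inhibition below 30% while every single replicate reaches 30%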
MLL AF4-AF9 inh = inhibitors of AF4 peptide binding to AF9, primary screen, biochemical, AlphaScreen, biotin-AF4 peptide, FLAG-AF9, single point; inhibition, % at 10 µM; actives 0.47% (n = 350,000); AID 651704, 2012;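 active means every replicate reaching a set inhibition limit, whatever the replicate mean, cut at about 25% in these data; inconclusive means mean inhibition reaches that limit but some replicates miss it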;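 further: 0% = plate neutral control median and 100% = total signal loss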
Alpha interfer = AlphaScreen signal interference counter-screen, dose response, artefact control, biochemical, cherry-picked samples, luminescence. actives 45% (n = 530). AC50, µM (titrated, usually from 12 µM), for inactives: at the top dose activity change, negative = inhibition. shares compounds with MLL AF4-AF9 inh; cut-off not given, nearly all actives have AC50 up to about 14 µM
* = called active by the depositor; ! = not confirmed by another sample. Compounds with a hit are over-represented: about 1.3% of the library has one in this group of screens.

For Nc1[nH]n(-c2ccccc2)c(=O)c1N=Nc1ccc2c(c1)OCCO2 the results were ERp5 inh -5.2, SIRT5 inh -0.5, PDI inh 10.8, MLL AF4-AF9 inh 39.3* and Alpha interfer -21.9%.
CN(CC(=O)NC(=O)Nc1ccccc1F)Cc1ccccc1F was read as ERp5 inh 0.4, FN deposit inh 3.2, PDI inh 5.1 and MLL AF4-AF9 inh 0.7.
`Fc1ccc(C(c2ccc(F)cc2)N2CCN(C/C=C/c3ccccc3)CC2)cc1` gave ERp5 inh 0.2, SIRT5 inh 0.8, FN deposit inh -0.7, PDI inh 4.6, MLL AF4-AF9 inh 34.5*! and Alpha interfer 10.8%.
`COc1cc(-c2coc3c(C(=O)Nc4ccc(C(C)C)cc4)cccc23)ccc1O` gave ERp5 inh 3.6, SIRT5 inh 0.9, FN deposit inh -1.5, PDI inh 0.1 and MLL AF4-AF9 inh 2.8.
`Cc1ccccc1S(=O)(=O)Nc1cccnc1` gave PDI inh 0.9.
For COc1ccc(N2CCN(CCCNC(=O)CCC(=O)N3CCOc4ccc(Cl)cc43)CC2)cc1 the results were ERp5 inh 0.8, SIRT5 inh 0.1, FN deposit inh 12.3, PDI inh 7.2, MLL AF4-AF9 inh 38.4* and Alpha interfer 12µM*.
CCN1CCN(CC(=O)Nc2nc3ccccc3s2)CC1 was read as ERp5 inh -5.4, SIRT5 inh 1.5, FN deposit inh -4.9, PDI inh 5.4 and MLL AF4-AF9 inh -0.2.
Screening CC1Cc2cc(/C(O)=C3/C(=O)C(=O)N(Cc4ccco4)C3c3cccs3)ccc2O1 (stereo unspecified) returned PDI inh 10.3.
Screening CCCCOc1ccc2c(c1)C(=O)c1cc(O)ccc1-2 returned ERp5 inh 1.9, SIRT5 inh -3.7, PDI inh -7.6, MLL AF4-AF9 inh 33.2* and Alpha interfer -1.9%.
`Oc1ccccc1C=NCCN1CCN(CCN=Cc2ccccc2O)C1c1ccccc1O` (stereo unspecified) gave ERp5 inh 0.6, SIRT5 inh 1.6, PDI inh 16.3, MLL AF4-AF9 inh 30.4* and Alpha interfer 13.0%.
Screening Cc1ccc(OCC(=O)NCc2ccc3c(c2)OCO3)c([N+](=O)[O-])n1 returned ERp5 inh -0.2, SIRT5 inh 0.7, PDI inh -2.0 and MLL AF4-AF9 inh -2.1.
`Cn1ccnc1SCC(=O)Nc1nc2c(F)c(F)c(F)cc2s1` gave ERp5 inh -1.7, SIRT5 inh -1.0, FN deposit inh 3.9, PDI inh -4.5 and MLL AF4-AF9 inh -11.5.
O=C(c1ccc(S(=O)(=O)N2CCCC2)cc1)N1CCN(Cc2ccc3c(c2)OCO3)CC1 was read as PDI inh 2.3.
For Cc1ccc(S(=O)(=O)NC(=O)Nc2ccc(N(C)C)cc2)cc1 the results were ERp5 inh -0.8, SIRT5 inh -2.9, FN deposit inh -3.3, PDI inh -7.7, MLL AF4-AF9 inh 34.6* and Alpha interfer -28.0%.
`O=C(C[C@H]1CC[C@@H]2[C@H](COC[C@@H](O)CN2S(=O)(=O)c2ccccc2)O1)NCC1CCCCC1` gave ERp5 inh -3.8, SIRT5 inh 100.2*, MLL AF4-AF9 inh 39.3* and Alpha interfer -18.5%.
For Cc1ccc(S(=O)(=O)N(C)C[C@H]2OCc3ccccc3-c3c(n(C)c4ccccc34)C(=O)N([C@@H](C)CO)C[C@@H]2C)cc1 the results were ERp5 inh 2.3, SIRT5 inh 8.6, FN deposit inh 5.2 and MLL AF4-AF9 inh -0.4.

Assay outcomes as filed in PubChem BioAssay.
